A1 inh = inhibitors of the anti-apoptotic protein A1, read as caspase activation | MEF A1-2A-BIM cells, Caspase-Glo 3/7 luminescence, 3 h; percent of clofoctol response, vehicle zero | caspase activation, % (concentration not given with the values) | 330,000 tested, 0.066% active;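 active means over half of replicate activation scores above 10%, or exactly half above 10 with the replicate mean above 10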
XBP1 UPR activ = adaptive UPR (XBP1) activation; CHO-XBP1 luciferase reporter, IRE1-XBP1 UPR activation, luminescence; percent of tunicamycin response, DMSO as zero; activation, % at 20 µM; 330,000 tested, 0.33% active; AID 463104;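 active means versus positive control, 20 µM dose yields 30% or more activation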;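 further: 100% = tunicamycin at 10 µg/mL and 0% = DMSO only wells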
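Material – CHO cell line with stable XBP1 luciferase reporter · Buffer or medium – F12 plus 10% FBS · Compound – single point, 20 µM final compound, 1% DMSO · Schedule – 16-18 h cell attachment at 37 °C, then 6 h compound exposure · Signal – Steady-Glo luminescence read · Benchmarks – high control tunicamycin 10 µg/mL final, low control DMSO vehicle only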
CHOP UPR activ = activators of apoptotic arm of unfolded protein response (CHOP) | activation, % at 10 µM | AID 449763 | CHO-CHOP luciferase reporter, UPR activation, luminescence; percent of tunicamycin response over DMSO baseline | 330,000 tested, 0.34% active;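 active means at 10 µM dose, activation of 40% or more, normalized to positive control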;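 further: 100% = tunicamycin at 10 µg/mL and 0% = DMSO alone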
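Test system: CHO CHOP reporter cells. Input: 500 CHO-CHOP cells per well. Medium: F12 with 10% FBS. Technique: luciferase luminescence. Measure: percent activation relative to tunicamycin control. Dosing: 10 µM compound, 0.5% DMSO. Timing: 16-18 h cell attachment, then 6 h compound exposure, 37 °C.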
MC4R ag barr = human MC4R agonism via beta-arrestin. P32245. U2OS MC4R beta-arrestin complementation, luminescence; percent of melanotan II response, DMSO zero. activation, % at 8.9 µM. 360,000 tested, 0.98% active;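 active means activation above a per-plate cutoff, the mean activation of sample wells on that plate plus 3 SD, cut at about 8% in these data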
MC4R antag cAMP = antagonists of human melanocortin 4 receptor (MC4R) | MC4R-expressing cells, MTII-stimulated cAMP, LANCE TR-FRET | 360,000 tested, 0.48% active | inhibition, % at 6.5 µM | P32245;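 active means inhibition above its plate's cutoff, the mean of tested wells on that plate plus 3 SD, cut at about 29% in these data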;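 further: 0% = Melanotan II alone and 100% = Melanotan II plus saturating MCL0020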
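System: U2OS cells stably expressing human melanocortin 4 receptor (MC4R). Reagent: Melanotan II challenge after compound preincubation. Doses: 6.5 µM. Times: 30-min compound, 1-h challenge, 1-h detection, room temperature. Measured by: TR-FRET with Eu-cAMP and labeled anti-cAMP, 671 nm. Replicates: singlicate.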
MC4R barr conf = human MC4R beta-arrestin agonism confirmation | U2OS MC4R beta-arrestin recruitment, luminescence; scaled DMSO 0%, Melanotan II 100% | 2,400 tested, 31% active | activation, % at 8.9 µM | AID 602192 | shares compounds with MC4R ag barr;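 active means mean activation across replicates above the hit cutoff set in the earlier primary screen, cut at about 8% in these data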
MOR DOR agonist = counter-screen for MC4R agonists: agonists of mu-delta opioid heterodimer; shares compounds with MC4R ag barr; U2OS PathHunter beta-arrestin, beta-gal luminescence; percent of deltorphin B response, DMSO zero; activation, % at 9.2 µM; 2,400 tested, 5.8% active; AID 602194;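 active means mean activation across replicates exceeds the hit threshold derived in the earlier primary screen, cut at about 18% in these data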;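 further: 100% = deltorphin B at 0.9 µM final and 0% = DMSO alone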
Target sequence (P35372 whole entry, looked up): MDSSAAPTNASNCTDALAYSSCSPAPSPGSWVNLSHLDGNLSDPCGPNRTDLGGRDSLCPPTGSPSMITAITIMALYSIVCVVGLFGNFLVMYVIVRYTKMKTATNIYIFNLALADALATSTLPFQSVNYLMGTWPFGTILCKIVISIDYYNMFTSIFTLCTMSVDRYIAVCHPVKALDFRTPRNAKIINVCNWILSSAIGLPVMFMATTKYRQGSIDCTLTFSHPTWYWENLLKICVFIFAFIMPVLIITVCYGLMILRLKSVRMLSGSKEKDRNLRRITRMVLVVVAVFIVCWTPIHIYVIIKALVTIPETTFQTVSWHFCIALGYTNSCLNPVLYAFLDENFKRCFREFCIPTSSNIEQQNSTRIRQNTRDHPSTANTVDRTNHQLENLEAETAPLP
Target sequence (P41143 whole entry, looked up): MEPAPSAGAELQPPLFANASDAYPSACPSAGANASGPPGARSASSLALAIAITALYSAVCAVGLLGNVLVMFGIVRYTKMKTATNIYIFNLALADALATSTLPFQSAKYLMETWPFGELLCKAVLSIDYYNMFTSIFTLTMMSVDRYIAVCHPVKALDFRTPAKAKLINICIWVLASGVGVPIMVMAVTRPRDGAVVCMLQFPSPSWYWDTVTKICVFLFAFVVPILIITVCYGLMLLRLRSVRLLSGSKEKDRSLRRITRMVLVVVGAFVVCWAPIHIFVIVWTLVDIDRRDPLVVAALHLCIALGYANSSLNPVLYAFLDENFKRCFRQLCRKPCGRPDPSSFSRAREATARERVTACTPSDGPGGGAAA
Active calls of the source: *; . = no result given. Most compounds without a hit are left out; they make up all but 2% or so of the library.

SMILES	A1 inh	XBP1 UPR activ	CHOP UPR activ	MC4R ag barr	MC4R antag cAMP	MC4R barr conf	MOR DOR agonist
S=C1SC2(CCCCCC2)NC2=C1CCCCC2	.	.	.	-2	5	.	.
COC(=O)CSc1nc2ccc(NC(=O)c3ccccc3C(=O)N3CCOCC3)cc2s1	0	1	-1	-3	14	.	.
Cc1ccc(NC(=O)c2nc[nH]c2C(=O)Nc2ccccc2F)cc1	.	.	.	16*	0	-1	2
CC(=O)OC[C@]1(OC(C)=O)C[C@@]23CC[C@H]4[C@@](C)(CCC[C@@]4(C)C(=O)O)[C@@H]2CC[C@@H]1C3	-1	3	0	-2	-2	.	.
c1ccc(-c2onc(-c3ccco3)c2-c2ccc3c(c2)OCO3)cc1	1	0	0	10.0*	12	5	6
CCN(CC)S(=O)(=O)c1ccc(NC(=O)COC(=O)CNC(=O)C2CCCCC2)cc1	.	0	2	-3	5	.	.
CN(C)C(=O)c1cccc(-c2cnc3c(NC=O)cc(-c4ccccc4F)cn23)c1	.	.	.	9.8*	-21	11*	1
CC(=O)c1c(C)[nH]c(C(=O)OCC(=O)Nc2ccccc2Cl)c1C	0	-1	-2	-2	12	.	.
NS(=O)(=O)c1ccc(S(=O)(=O)N2CCCC(c3ccccc3)C2)cc1 (centres undefined)	.	.	.	1	2	.	.
CCCCCc1ccc(OCCCC[n+]2ccccc2)c(CCCCC)c1	0	-3	0	10*	16	8.3*	2
O=C(O)c1cc(-c2ccc(-c3c(-c4ccc5c(c4)OCO5)noc3-c3ccsc3)cc2)nc2ccccc12	-3	.	.	-2	-6	.	.
COc1ccc(CCNC(=O)CSc2cn(Cc3ccccc3)c3ccccc23)cc1OC	0	-3	0	13*	-12	6	4
COc1ccc(NC(=O)[C@@H]2CC=C[C@@H]3CCN(Cc4ccc(Cl)c(Cl)c4)C(=O)[C@@H]32)cc1	1	0	1	13*	4	11*	3
Cc1ccc(NC(=O)CSc2nnc3c(n2)[nH]c2ccccc23)cc1	0	-6	1	-1	17	.	.
CC1(C)CCCC2(C)C(OCCO)=CC(=O)C=C12 (centres undefined)	.	.	.	-1	15	.	.
CC(C)CCNc1ncnc2c1nnn2Cc1ccccc1Cl	0	-1	1	18*	1	4	5
O=[N+]([O-])c1cccc(CON=Cc2ccccc2O)c1	.	.	.	1	-6	.	.
O=C1[C@H]2[C@H](C=CC[C@H]2C(=O)N2CCN(c3ccccc3)CC2)CCN1Cc1ccc(Cl)c(Cl)c1	0	-5	1	69*	15	15*	4
c1ccc(Cn2ncc3c(N4CCCCC4)ncnc32)cc1	1	0	-1	-1	5	.	.
CCSc1ccc(-c2cc(NC=O)c3ncc(-c4cccc(C(=O)NCCN(C)C)c4)n3c2)cc1	.	.	.	11*	2	13*	11
Cc1cc(-c2ccc(S(=O)(=O)N(C)Cc3ccccc3)cc2)on1	-1	-3	0	25*	-8	-2	6
Cn1nc(-c2ccccc2)cc1NC(=O)[C@@H]1O[C@H](CO)[C@H](O)[C@H](O)[C@H]1O	.	.	.	-1	0	.	.
CCCCCc1ccc(OCCCC[n+]2cccc(C)c2)c(CCCCC)c1	0	6	-2	16*	11	13*	6
CC#CC[N+](C)(C)CCCCCCCC	-2	-2	1	0	21	.	.
COc1cc(/C=N/NC(=S)NC2CC3CC2C2C=CCC32)ccc1O (centres undefined)	0	5	4	9.9*	-16	5	8
